The values below come from ChEMBL document CHEMBL4613265, “Novel Human Neutral Sphingomyelinase 2 Inhibitors as Potential Therapeutics for Alzheimer's Disease” (J Med Chem, 2020).

SMILES strings stand for the structures. The source made the active and inactive calls. No cut-off for these calls is given here. A value given as a limit tells only on which side of the number the result lay.

The target in data set [1] is T1, Sphingomyelin phosphodiesterase 3 (Homo sapiens, UniProt Q9NY59).
T1 sequence (Q9NY59 whole entry): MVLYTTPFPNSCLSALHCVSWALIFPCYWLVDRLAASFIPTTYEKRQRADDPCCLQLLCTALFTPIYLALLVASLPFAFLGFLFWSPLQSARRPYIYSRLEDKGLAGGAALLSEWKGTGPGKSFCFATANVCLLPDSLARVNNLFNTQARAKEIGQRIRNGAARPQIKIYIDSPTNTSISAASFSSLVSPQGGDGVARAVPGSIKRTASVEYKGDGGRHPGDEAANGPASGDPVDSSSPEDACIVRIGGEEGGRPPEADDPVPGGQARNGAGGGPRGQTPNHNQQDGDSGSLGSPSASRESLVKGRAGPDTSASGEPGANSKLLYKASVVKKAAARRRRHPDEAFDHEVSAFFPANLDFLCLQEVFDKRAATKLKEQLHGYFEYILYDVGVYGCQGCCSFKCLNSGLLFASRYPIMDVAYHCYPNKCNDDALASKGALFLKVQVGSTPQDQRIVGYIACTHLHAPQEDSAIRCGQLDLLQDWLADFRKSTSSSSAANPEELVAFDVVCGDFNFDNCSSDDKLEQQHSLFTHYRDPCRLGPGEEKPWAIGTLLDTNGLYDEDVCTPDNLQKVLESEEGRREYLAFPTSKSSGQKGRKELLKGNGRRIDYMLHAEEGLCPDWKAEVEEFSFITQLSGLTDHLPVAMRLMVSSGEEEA
Description: Inhibition of human recombinant full-length nSMase expressed in HEK293 cells using sphingomyelin as substrate measured after 1 hr by alkaline phosphatase, choline oxidase and horseradish peroxidase dependent H2O2 detection-coupled amplex reagent based fluorescence assay.

Data set [2] is described as follows: Stability in mouse liver microsomes assessed as parent compound remaining at 1 uM measured after 60 mins in absence of NADPH by LC-MS/MS analysis. The format is ADME, Microsome. Particulars: liver microsomes, read-out: Stability. The gist of the method:
(§1)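 Cofactor-free control for cofactor-independent degradation. Mouse or human liver microsomes at 0.2 mg/mL, 1 μM compound (final), 100 mM potassium phosphate at pH 7.4, no NADPH regenerating system. Adding microsomes started the reaction; run in triplicate. Sampled at 60 min and quenched with three volumes of ice-cold acetonitrile spiked with internal standard.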
A general note: Microsomes from liver hold many membrane-bound enzymes, among them those of drug oxidation.

Data set [3] in a line: Stability in mouse liver microsomes assessed as CYP450-mediated metabolism by measuring parent compound remaining at 1 uM measured after 60 mins in presence of NADPH generating system by LC-MS/MS analysis. The format is ADME. To be noted: 1 h. In short, it runs like this:
(§2)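 Liver microsomes from mouse or human, 0.2 mg/mL, with 1 μM compound (final) in 100 mM potassium phosphate at pH 7.4. Adding microsomes started the reaction; triplicates. After 60 min, quenched with 3 volumes of ice-cold acetonitrile containing internal standard.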

Data set [4] can be described thus: Stability in human liver microsomes assessed as parent compound remaining at 1 uM measured after 60 mins in absence of NADPH by LC-MS/MS analysis. The format is ADME, Microsome. To be noted: liver microsomes, read-out: Stability. In short, it runs like this: as §1
Another data set concerns HeLa S3. Description: Cytotoxicity against human HeLaS3 cells by XTT assay. The format is cell-based. A general note: Tetrazolium dyes change colour on reduction, which living cells bring about.
Another data set concerns HepG2. Kind of data set: Cytotoxicity against human HepG2 cells by XTT assay. The format is cell-based.
In another data set the test system is CCRF-CEM. Kind of data set: Cytotoxicity against human CCRF-CEM cells by XTT assay. The format is cell-based.
The next data set deals with HL-60. Description: Cytotoxicity against human HL60 cells by XTT assay. The format is cell-based.
In data set [5] the target is Phosphatidylinositol 4-kinase alpha (Homo sapiens) (UniProt P42356). Description: Inhibition of PI4K3alpha (unknown origin).
Phosphatidylinositol 4-kinase alpha (Homo sapiens), sequence (P42356 whole entry, looked up): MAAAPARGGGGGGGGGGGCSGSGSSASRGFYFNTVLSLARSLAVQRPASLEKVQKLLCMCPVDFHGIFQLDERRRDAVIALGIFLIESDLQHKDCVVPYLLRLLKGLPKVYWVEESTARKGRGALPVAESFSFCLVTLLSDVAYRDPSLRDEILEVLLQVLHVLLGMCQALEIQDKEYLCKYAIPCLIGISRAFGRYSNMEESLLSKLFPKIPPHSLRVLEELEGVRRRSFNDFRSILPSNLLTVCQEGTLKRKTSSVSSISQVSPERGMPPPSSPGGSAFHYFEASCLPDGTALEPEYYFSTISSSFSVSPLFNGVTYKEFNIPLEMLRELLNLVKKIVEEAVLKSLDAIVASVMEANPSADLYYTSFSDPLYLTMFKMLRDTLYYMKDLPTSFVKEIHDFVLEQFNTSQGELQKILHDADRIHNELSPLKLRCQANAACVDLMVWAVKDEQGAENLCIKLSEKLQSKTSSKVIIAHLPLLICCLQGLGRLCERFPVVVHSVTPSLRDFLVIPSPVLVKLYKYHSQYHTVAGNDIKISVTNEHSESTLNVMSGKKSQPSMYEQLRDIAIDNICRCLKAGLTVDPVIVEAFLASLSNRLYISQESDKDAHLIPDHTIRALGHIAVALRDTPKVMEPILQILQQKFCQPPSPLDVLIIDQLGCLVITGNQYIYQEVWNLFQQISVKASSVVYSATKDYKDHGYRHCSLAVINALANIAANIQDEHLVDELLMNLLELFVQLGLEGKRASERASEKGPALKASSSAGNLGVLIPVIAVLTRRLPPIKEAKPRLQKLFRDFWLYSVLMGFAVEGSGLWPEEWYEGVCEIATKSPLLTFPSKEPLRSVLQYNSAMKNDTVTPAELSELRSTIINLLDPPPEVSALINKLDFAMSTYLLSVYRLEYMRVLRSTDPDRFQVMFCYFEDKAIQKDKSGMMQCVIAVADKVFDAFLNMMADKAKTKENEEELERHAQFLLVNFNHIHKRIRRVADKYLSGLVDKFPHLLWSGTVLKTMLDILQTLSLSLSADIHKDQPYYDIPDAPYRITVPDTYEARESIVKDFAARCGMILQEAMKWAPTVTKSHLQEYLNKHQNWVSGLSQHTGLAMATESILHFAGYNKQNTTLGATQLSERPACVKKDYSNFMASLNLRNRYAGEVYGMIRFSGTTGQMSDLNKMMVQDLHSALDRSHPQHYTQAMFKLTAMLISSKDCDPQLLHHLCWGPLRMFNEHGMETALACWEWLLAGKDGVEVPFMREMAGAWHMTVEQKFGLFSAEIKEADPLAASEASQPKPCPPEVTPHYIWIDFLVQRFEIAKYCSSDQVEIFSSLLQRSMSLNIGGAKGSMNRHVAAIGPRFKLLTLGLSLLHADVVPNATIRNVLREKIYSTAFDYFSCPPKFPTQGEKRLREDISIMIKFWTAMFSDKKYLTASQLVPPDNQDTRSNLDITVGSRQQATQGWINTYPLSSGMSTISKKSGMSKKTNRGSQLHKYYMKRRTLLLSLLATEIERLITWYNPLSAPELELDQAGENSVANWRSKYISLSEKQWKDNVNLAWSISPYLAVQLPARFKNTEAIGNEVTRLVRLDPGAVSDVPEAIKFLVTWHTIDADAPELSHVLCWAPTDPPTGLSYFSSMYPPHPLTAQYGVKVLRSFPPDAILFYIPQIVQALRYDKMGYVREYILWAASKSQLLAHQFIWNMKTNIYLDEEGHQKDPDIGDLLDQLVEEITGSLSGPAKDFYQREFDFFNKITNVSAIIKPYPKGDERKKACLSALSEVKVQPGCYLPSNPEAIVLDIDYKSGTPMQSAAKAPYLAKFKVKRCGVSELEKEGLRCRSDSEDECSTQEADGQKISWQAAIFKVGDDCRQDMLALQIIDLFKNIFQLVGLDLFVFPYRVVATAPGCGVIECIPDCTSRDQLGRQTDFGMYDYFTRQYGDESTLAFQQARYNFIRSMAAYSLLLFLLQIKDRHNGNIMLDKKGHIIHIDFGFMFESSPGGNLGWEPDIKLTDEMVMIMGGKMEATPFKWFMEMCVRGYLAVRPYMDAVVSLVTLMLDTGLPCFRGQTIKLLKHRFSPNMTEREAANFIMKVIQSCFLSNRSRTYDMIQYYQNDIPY
The target of data set [6] is Phosphatidylinositol 4-kinase beta (Homo sapiens, UniProt Q9UBF8). Description: Inhibition of PI4K3beta (unknown origin).
Phosphatidylinositol 4-kinase beta, sequence (Q9UBF8 whole entry): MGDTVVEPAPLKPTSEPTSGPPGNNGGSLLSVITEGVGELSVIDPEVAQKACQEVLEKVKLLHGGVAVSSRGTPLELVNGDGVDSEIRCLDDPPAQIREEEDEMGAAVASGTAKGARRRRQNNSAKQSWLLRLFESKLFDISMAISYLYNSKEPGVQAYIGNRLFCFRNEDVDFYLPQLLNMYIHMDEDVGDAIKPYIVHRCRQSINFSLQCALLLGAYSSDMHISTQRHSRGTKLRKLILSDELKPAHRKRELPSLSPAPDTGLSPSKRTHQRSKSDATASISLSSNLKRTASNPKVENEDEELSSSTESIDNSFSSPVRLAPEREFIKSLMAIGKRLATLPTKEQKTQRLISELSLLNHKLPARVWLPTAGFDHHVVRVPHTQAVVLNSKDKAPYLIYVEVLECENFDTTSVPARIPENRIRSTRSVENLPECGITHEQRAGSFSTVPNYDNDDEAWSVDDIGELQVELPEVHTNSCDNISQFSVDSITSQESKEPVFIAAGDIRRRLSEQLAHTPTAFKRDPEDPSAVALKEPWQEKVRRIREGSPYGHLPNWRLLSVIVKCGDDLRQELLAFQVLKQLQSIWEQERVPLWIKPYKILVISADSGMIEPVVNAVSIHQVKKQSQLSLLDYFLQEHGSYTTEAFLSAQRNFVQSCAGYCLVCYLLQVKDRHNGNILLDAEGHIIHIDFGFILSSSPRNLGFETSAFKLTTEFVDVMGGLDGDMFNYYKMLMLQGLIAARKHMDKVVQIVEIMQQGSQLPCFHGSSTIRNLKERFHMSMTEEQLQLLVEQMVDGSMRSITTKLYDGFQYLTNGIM
Data set [7] deals with Cytochrome P450. Kind of data set: Stability in human liver microsomes assessed as CYP450-mediated metabolism by measuring parent compound remaining at 1 uM measured after 60 mins in presence of NADPH generating system by LC-MS/MS analysis. The format is ADME. Particulars: 1 h. In short, it runs like this:
as §2

Data set [8] can be described thus: AUClast in 5XFAD transgenic B6SJLF1/J mouse brain at 10 mg/kg, ip by LC-MS/MS analysis. The format is ADME, organism-based. In short, it runs like this:
(§3)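 Hemizygous 5XFAD mice aged 11 months received one terminal ip dose of 10 mg/kg in NMP–Tween 80–saline (2.5:5:92.5 v/v/v). […] Extraction by acetonitrile protein precipitation with losartan as internal standard, then LC–MS/MS. Noncompartmental analysis: Cmax and Tmax observed; AUC to 6 h by log–linear trapezoidal rule.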

Data set [9] is described as follows: AUClast in 5XFAD transgenic B6SJLF1/J mouse plasma at 10 mg/kg, ip by LC-MS/MS analysis. The format is ADME, organism-based. The gist of the method:
as §3

Data set [10] has as its system Cytochrome P450. Description: Drug metabolism in human liver microsomes assessed as CYP450-mediated O-dealkylation at 1 uM measured after 60 mins in presence of NADPH generating system by LC-MS/MS analysis. Particulars: 1 h. The format is ADME. In short, it runs like this: (§4)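 Mouse or human liver microsomes at 0.2 mg/mL, compound at 1 μM final. Controls run without cofactors. Quenched at 60 min with cold acetonitrile containing internal standard; read as % remaining.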

Data set [11] in a line: Tmax in 5XFAD transgenic B6SJLF1/J mouse brain at 10 mg/kg, ip by LC-MS/MS analysis. The format is ADME, organism-based. The gist of the method:
as §3

Data set [12] relates to Mus musculus. Kind of data set: Suppression of cognitive dysfunction in 5XFAD transgenic B6SJLF1/J mouse model of Alzheimer's disease assessed as body weight gain at 10 mg/kg, ip administered daily for 5 months measured during compound dosing. The format is functional, organism-based. The gist of the method:
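Male and female hemizygous 5XFAD and WT littermates were dosed from age 3 months with 10 mg/kg ip daily or vehicle (5% DMSO, 5% Tween 80, 90% PBS), n = 13–16. Body weight was followed to study day 150 (8 months). Groups were compared by two-way ANOVA.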

The nature of data set [13]: Cmax in 5XFAD transgenic B6SJLF1/J mouse plasma at 10 mg/kg, ip by LC-MS/MS analysis. Further details: dose 10 mg/kg, route intraperitoneal. The format is ADME, organism-based. In short, it runs like this: as §3
Data set [14] can be described thus: Tmax in 5XFAD transgenic B6SJLF1/J mouse plasma at 10 mg/kg, ip by LC-MS/MS analysis. The format is ADME, organism-based. In short, it runs like this:
as §3

For data set [15], the system named is Cytochrome P450. Kind of data set: Drug metabolism in human liver microsomes assessed as CYP450-mediated O-demethylated metabolite formation at 1 uM measured after 60 mins in presence of NADPH generating system by LC-MS/MS analysis. The format is ADME. Particulars: 1 h.
A short description of data set [16]: Cmax in 5XFAD transgenic B6SJLF1/J mouse brain at 10 mg/kg, ip by LC-MS/MS analysis. The format is ADME, organism-based. Further details: dose 10 mg/kg, route intraperitoneal. In short, it runs like this: as §3
A short description of data set [17]: Drug metabolism in mouse liver microsomes assessed as CYP450-mediated O-dealkylation at 1 uM measured after 60 mins in presence of NADPH generating system by LC-MS/MS analysis. The format is ADME. Particulars: 1 h. In short, it runs like this: as §4
In data set [18] the test system is Mus musculus. Description: Suppression of cognitive dysfunction in 5XFAD transgenic B6SJLF1/J mouse model of Alzheimer's disease assessed as increase in freezing behavior response to 1000 Hz tone conditioned stimulus at 10 mg/kg, ip administered daily for 5 months measured during 120 secs of testing by contextual fear conditioning assay. The format is functional, organism-based. In short, it runs like this: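 Dosed daily ip at 10 mg/kg (vehicle 5% DMSO/5% Tween 80/90% PBS) from 3 months, n = 13–16, then tested at 8 months. Day 1: 240 s in chamber with two pairings of a 30 s 1000 Hz tone and a 2 s 0.5 mA footshock, at 120 and 180 s. Day 2: contextual test, 300 s in same chamber. Day 3: novel box for 240 s with tone during last 120 s. Read-out: freezing.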

Broadly, the IC50 is the concentration needed to halve the response being measured. Take `COc1ccc(-n2c(C)nc3c(N4CC[C@@H](NC(C)=O)C4)nc(C)nc32)cc1OC`: the IC50 in [1] is greater than 100 µM. Moreover, the remaining at 1 h, 1 µM in data set [2] and in data set [4] was greater than 95% each time. The Parent compound remaining in data set [3] amounted to 104%.

As for `COc1ccc(-c2c(C)oc3c(N4CC[C@@H](NC(C)=O)C4)cc(C)nc23)cc1OC`, in data set [1], the IC50 was greater than 100 µM. In addition, the remaining at 1 h, 1 µM in data set [2] and in data set [4] was greater than 95% each time.

`COc1ccc(-c2scc3c(N4CC[C@@H](NC(C)=O)C4)nc(C)nc23)cc1OC`: the IC50 in data set [1] is greater than 100 µM. In addition, the remaining at 1 h, 1 µM in [2] and in data set [4] was greater than 95% throughout.

As for `COc1ccc(-c2c(C)nc3c(NCCNC(C)=O)cc(C)nn23)cc1OC`, the Activity entry in the data set with HeLa S3, with HepG2, with CCRF-CEM and in the data set on HL-60 was “Non-Toxic” in each case. Also, in data set [1], the half-maximal inhibitory concentration (IC50) is greater than 10 µM. Besides, the inhibition result in data set [5] was “inactive”.

Take `COc1ccc(-c2c(C)nc3c(N4CC[C@H](NC(C)=O)C4)cc(C)nn23)cc1OC`: the Activity result in the data set with HeLa S3, in the data set on HepG2, in the data set with CCRF-CEM and with HL-60 was “Non-Toxic” in each case. In data set [6], this molecule yielded an IC50 greater than 10 µM. Moreover, the inhibition entry in data set [5] was “inactive”.

As to `COc1ccc(-c2c(C)nc3c(N4CCCC4)cc(C)nn23)cc1OC`, the remaining at 1 h, 1 µM in data set [2] and in data set [4] was greater than 95% each time. Besides, the Parent compound remaining in data set [3] is given as 1%. In addition, in the data set with Cytochrome P450 [7], the Stability stood at 58%.

What is called AUC(0-t) is the area under the concentration-time curve up to a stated or last time point. Broadly, the Tmax is the time from dosing to the highest level. The term Cmax denotes the highest concentration seen after dosing. On to `COc1ccc(-c2c(C)nc3c(N4CC[C@@H](NC(=O)Oc5ccccc5)C4)cc(C)nn23)cc1OC`, for which the Activity entry in the data set on HeLa S3, with HepG2, with CCRF-CEM and in the data set with HL-60 was “Non-Toxic” each time. The figures for the AUC(0-t) in data set [8] and in data set [9] were 13 µM·h and 22.1 µM·h, respectively. For the same molecule, the Drug metabolism entry (in the data set on Cytochrome P450 [10]; in the data set with Cytochrome P450 [15]; in [17]) was “Metabolite_Detected” throughout. The time to peak (Tmax) stood at 30 min in data set [11] and 15 min in [14]. Further, the outcome with Mus musculus [12] and in the data set on Mus musculus [18] was Active. For the same molecule, the Cmax in data set [13] was 7.7 µM; in data set [16] it was 3.89 µM. The IC50 in data set [6] is greater than 10 µM. For the same molecule, the inhibition entry in data set [5] was “inactive”.

Consider `COc1ccc(-c2c(C)nc3c(N4CC[C@@H](NC(C)=O)C4)cc(C)nn23)cc1OC`, for which the Activity entry with HeLa S3, in the data set on HepG2, in the data set with CCRF-CEM and in the data set with HL-60 was “Non-Toxic” in each case. The IC50 in data set [6] is greater than 10 µM. The remaining at 1 h, 1 µM in data set [2] and in data set [4] was greater than 95% each time. Besides, in data set [5], the inhibition result was “inactive”.

For `COc1ccc(-c2c(C)nc3c(N4CC[C@@H](NS(=O)(=O)C5CC5)C4)cc(C)nn23)cc1OC`, the remaining at 1 h, 1 µM in data set [2] and in data set [4] was greater than 95% throughout. Further, the Parent compound remaining in data set [3] is recorded as 95%. Besides, the Stability with Cytochrome P450 [7] is given as 111%.

Turning to `COc1ccc(-c2c(C)nc3c(N4CC[C@@H](NS(=O)(=O)c5ccc(C(F)(F)F)cc5)C4)cc(C)nn23)cc1OC`, the remaining at 1 h, 1 µM in data set [2] and in [4] was greater than 95% each time. For the same molecule, the Parent compound remaining in data set [3] worked out at 15%. Besides, the Stability in the data set with Cytochrome P450 [7] was 61%.

For `COc1ccc(-c2c(C)nc3c(N4CC[C@@H](NS(=O)(=O)c5ccccc5)C4)cc(C)nn23)cc1OC`, the remaining at 1 h, 1 µM in data set [2] and in [4] was greater than 95% each time. The Parent compound remaining in data set [3] is on record as 20%. For the same molecule, the Stability in the data set with Cytochrome P450 [7] is on record as 43%.

With `COc1ccc(-c2cnc3c(N4CC[C@@H](NC(C)=O)C4)cc(C)nn23)cc1OC`, the remaining at 1 h, 1 µM in [2] and in [4] was greater than 95% each time. Also, the Parent compound remaining in [3] stood at 53%. Further, the Stability in the data set on Cytochrome P450 [7] stood at 28%.

Regarding `COc1ccc(-c2c(C)nc3c(N4CC[C@@H](NS(=O)(=O)c5ccc(Cl)cc5)C4)cc(C)nn23)cc1OC`, the remaining at 1 h, 1 µM in data set [2] and in data set [4] was greater than 95% in each case. Besides, in data set [3], the Parent compound remaining amounted to 7%. Further, the Stability with Cytochrome P450 [7] worked out at 32%.
